Tests used:
[1] = Selectivity index, ratio of IC50 for mouse HDAC6 to IC50 for human HDAC1
Method in brief: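 Ratio of HDAC6 IC50 to HDAC1 IC50. Both enzymes were FLAG-immunopurified from transfected 293T cells: human HDAC1 and mouse HDAC6. Each was assayed on Ac-KGLGK(Ac)-MCA with 100 µM DTT at 37 °C for 30 min, developed with trypsin, and AMC read by fluorescence. IC50s are means of ≥3 curves.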

[2] = Cytotoxicity against human BSY1 cells by SRB assay; type: functional; details: BSY-1
Method in brief: (§1)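 Tested at the Japanese Foundation for Cancer Research panel of 39 human cancer cell lines. Five concentrations per compound, spanning 10^-10 to 10^-6 M or 10^-8 to 10^-4 M. Growth measured by sulforhodamine B colorimetry. GI50 is the concentration giving 50% growth inhibition relative to control.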

LOX IMVI = assay: Cytotoxicity against human LOXIMVI cells by SRB assay; type: functional; method in brief: as §1
[3] = Cytotoxicity against human OVCAR5 cells by SRB assay; type: functional; details: OVCAR-5; method in brief: as §1
HT-29 = assay: Cytotoxicity against human HT-29 cells by SRB assay; type: functional; method in brief: as §1
HCC 2998 = assay: Cytotoxicity against human HCC2998 cells by SRB assay; type: functional; method in brief: as §1
HCT-116 = assay: Cytotoxicity against human HCT116 cells by SRB assay; type: functional; method in brief: as §1
[4] = Cytotoxicity against human HBC5 cells by SRB assay; type: functional; method in brief: as §1
MCF7 = assay: Cytotoxicity against human MCF7 cells by SRB assay; type: functional; method in brief: as §1
A549 = assay: Cytotoxicity against human A549 cells by SRB assay; type: functional; method in brief: as §1
St-4 = assay: Cytotoxicity against human St-4 cells by SRB assay; type: functional; method in brief: as §1
MDA-MB-231 = assay: Cytotoxicity against human MDA-MB-231 cells by SRB assay; type: functional; method in brief: as §1
KM12 = assay: Cytotoxicity against human KM12 cells by SRB assay; type: functional; method in brief: as §1
SK-OV-3 = assay: Cytotoxicity against human SKOV3 cells by SRB assay; type: functional; method in brief: as §1
[5] = Cytotoxicity against human OVCAR4 cells by SRB assay; type: functional; details: OVCAR-4; method in brief: as §1
OVCAR-3 = assay: Cytotoxicity against human OVCAR3 cells by SRB assay; type: functional; method in brief: as §1
NCI-H460 = assay: Cytotoxicity against human NCI-H460 cells by SRB assay; type: functional; method in brief: as §1
[6] = Cytotoxicity against human DMS273 cells by SRB assay; type: functional; details: DMS-273; method in brief: as §1
[7] = Cytotoxicity against human RXF631L cells by SRB assay; type: functional; details: RXF 631; method in brief: as §1
[8] = Cytotoxicity against human SNB78 cells by SRB assay; type: functional; details: SNB-78; method in brief: as §1
OVCAR-8 = assay: Cytotoxicity against human OVCAR8 cells by SRB assay; type: functional; method in brief: as §1
SF-539 = assay: Cytotoxicity against human SF539 cells by SRB assay; type: functional; method in brief: as §1
[9] = Cytotoxicity against human MKN1 cells by SRB assay; type: functional; details: MKN-1; method in brief: as §1
[10] = Cytotoxicity against human MKN74 cells by SRB assay; type: functional; details: MKN-74; method in brief: as §1
Histone deacetylase 1 = Histone deacetylase 1 (Homo sapiens, UniProt Q13547); assay: Inhibition of human HDAC1 expressed in human 293T cells using Ac-KGLGK(Ac)-MCA as substrate after 30 mins by fluorescence assay
PC-3 = assay: Cytotoxicity against human PC3 cells by SRB assay; type: functional; method in brief: as §1
[11] = Cytotoxicity against human MKN7 cells by SRB assay; type: functional; details: MKN-7; method in brief: as §1
NCI-H23 = assay: Cytotoxicity against human NCI-H23 cells by SRB assay; type: functional; method in brief: as §1
[12] = Cytotoxicity against human DMS114 cells by SRB assay; type: functional; details: DMS-114; method in brief: as §1
SF-295 = assay: Cytotoxicity against human SF295 cells by SRB assay; type: functional; method in brief: as §1
DU-145 = assay: Cytotoxicity against human DU145 cells by SRB assay; type: functional; method in brief: as §1
SNB-75 = assay: Cytotoxicity against human SNB75 cells by SRB assay; type: functional; method in brief: as §1
U-251 = assay: Cytotoxicity against human U251 cells by SRB assay; type: functional; method in brief: as §1
SF-268 = assay: Cytotoxicity against human SF268 cells by SRB assay; type: functional; method in brief: as §1
[13] = Cytotoxicity against human MKN45 cells by SRB assay; type: functional; details: MKN-45; method in brief: as §1
[14] = Cytotoxicity against human HBC4 cells by SRB assay; type: functional; method in brief: as §1
NCI-H226 = assay: Cytotoxicity against human NCI-H226 cells by SRB assay; type: functional; method in brief: as §1
[15] = molecular target: T1, Protein deacetylase HDAC6 (Mus musculus, UniProt Q9Z2V5); assay: Inhibition of mouse HDAC6 expressed in human 293T cells using Ac-KGLGK(Ac)-MCA as substrate after 30 mins by fluorescence assay; type: cell-based
T1 sequence (Q9Z2V5 whole entry): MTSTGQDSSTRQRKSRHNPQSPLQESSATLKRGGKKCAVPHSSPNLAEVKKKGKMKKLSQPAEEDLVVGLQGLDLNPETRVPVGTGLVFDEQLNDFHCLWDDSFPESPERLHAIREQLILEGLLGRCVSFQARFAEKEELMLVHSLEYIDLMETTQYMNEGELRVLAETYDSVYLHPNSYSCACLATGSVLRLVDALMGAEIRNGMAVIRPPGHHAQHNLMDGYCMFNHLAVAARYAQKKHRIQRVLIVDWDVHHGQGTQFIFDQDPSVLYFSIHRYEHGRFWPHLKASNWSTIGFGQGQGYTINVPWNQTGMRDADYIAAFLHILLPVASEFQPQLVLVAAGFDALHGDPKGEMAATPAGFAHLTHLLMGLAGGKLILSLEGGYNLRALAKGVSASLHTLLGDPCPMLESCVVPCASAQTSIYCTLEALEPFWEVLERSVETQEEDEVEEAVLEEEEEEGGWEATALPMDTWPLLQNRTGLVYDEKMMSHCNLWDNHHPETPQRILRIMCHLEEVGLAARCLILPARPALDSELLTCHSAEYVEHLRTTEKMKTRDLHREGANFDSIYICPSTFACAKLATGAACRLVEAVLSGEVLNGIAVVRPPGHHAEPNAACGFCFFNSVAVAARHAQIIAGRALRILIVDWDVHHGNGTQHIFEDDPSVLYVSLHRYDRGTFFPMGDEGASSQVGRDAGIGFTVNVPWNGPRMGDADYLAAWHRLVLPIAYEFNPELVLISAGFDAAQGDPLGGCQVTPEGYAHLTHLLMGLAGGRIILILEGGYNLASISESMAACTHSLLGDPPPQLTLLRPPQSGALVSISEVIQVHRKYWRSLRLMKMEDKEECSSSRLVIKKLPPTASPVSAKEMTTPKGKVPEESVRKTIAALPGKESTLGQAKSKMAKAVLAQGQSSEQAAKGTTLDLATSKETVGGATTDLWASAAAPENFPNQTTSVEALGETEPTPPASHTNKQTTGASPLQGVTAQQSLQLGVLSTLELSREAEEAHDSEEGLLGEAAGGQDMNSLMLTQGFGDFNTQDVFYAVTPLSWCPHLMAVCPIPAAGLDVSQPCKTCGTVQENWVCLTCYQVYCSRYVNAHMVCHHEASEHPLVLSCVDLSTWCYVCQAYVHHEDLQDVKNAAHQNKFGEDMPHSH

[16] = Cytotoxicity against human MKN28 cells by SRB assay; type: functional; details: MKN-28; method in brief: as §1
HCT-15 = assay: Cytotoxicity against human HCT15 cells by SRB assay; type: functional; method in brief: as §1
ACHN = assay: Cytotoxicity against human ACHN cells by SRB assay; type: functional; method in brief: as §1
NCI-H522 = assay: Cytotoxicity against human NCI-H522 cells by SRB assay; type: functional; method in brief: as §1

Chain of Histone deacetylase 1 (Q13547 whole entry): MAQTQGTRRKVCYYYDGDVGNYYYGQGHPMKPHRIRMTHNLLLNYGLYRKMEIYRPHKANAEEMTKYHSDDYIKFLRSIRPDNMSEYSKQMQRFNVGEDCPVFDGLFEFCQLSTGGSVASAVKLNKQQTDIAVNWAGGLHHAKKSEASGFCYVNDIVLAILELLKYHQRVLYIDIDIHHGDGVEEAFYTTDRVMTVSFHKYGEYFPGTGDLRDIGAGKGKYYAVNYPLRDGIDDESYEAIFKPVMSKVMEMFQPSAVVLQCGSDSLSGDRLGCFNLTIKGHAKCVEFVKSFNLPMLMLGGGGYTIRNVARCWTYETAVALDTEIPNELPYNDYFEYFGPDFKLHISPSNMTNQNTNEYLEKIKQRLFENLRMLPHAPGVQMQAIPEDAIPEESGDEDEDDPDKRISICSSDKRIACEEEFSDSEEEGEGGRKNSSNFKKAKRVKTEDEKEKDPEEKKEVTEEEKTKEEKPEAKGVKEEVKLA

Structure (SMILES): CCC(C)[C@H]1NC(=O)[C@H]2CSSCC/C=C/[C@H](CC(=O)N[C@H](C)C(=O)N2)OC(=O)C[C@@H]1O (some centres not stated)
- Ratio IC50 [1]: 636

Structure (SMILES): CSCC[C@@H]1NC(=O)C[C@H]2/C=C/CCSSC[C@@H](NC1=O)C(=O)N[C@@H](C(C)C)[C@H](O)CC(=O)O2
- GI50 [2]: 1600 nM
- GI50 (LOX IMVI): 230 nM
- GI50 [3]: 1300 nM
- GI50 (HT-29): 1400 nM
- GI50 (HCC 2998): 1700 nM
- GI50 (HCT-116): 540 nM
- GI50 [4]: 1900 nM
- GI50 (MCF7): 1800 nM
- GI50 (A549): 1400 nM
- GI50 (St-4): 3.4 µM
- GI50 (MDA-MB-231): 1800 nM
- GI50 (KM12): 1600 nM
- GI50 (SK-OV-3): 1700 nM
- GI50 [5]: 1800 nM
- GI50 (OVCAR-3): 1800 nM
- GI50 (NCI-H460): 1800 nM
- GI50 [6]: 2300 nM
- GI50 [7]: 4 µM
- GI50 [8]: 1700 nM
- GI50 (OVCAR-8): 1900 nM
- GI50 (SF-539): 1800 nM
- GI50 [9]: 1400 nM
- GI50 [10]: 1500 nM
- IC50 (Histone deacetylase 1): 337 nM
- GI50 (PC-3): 1600 nM
- GI50 [11]: 2100 nM
- GI50 (NCI-H23): 1600 nM
- GI50 [12]: 1300 nM
- GI50 (SF-295): 1600 nM
- GI50 (DU-145): 1500 nM
- GI50 (SNB-75): 1000 nM
- GI50 (U-251): 410 nM
- GI50 (SF-268): 960 nM
- GI50 [13]: 3.7 µM
- GI50 [14]: 1300 nM
- GI50 (NCI-H226): 1700 nM
- IC50 [15]: > 10 µM
- GI50 [16]: 1900 nM
- GI50 (HCT-15): 15 µM
- GI50 (ACHN): 4.4 µM
- GI50 (NCI-H522): 360 nM

— ChEMBL document CHEMBL3124849, “Total synthesis of burkholdacs A and B and 5,6,20-tri-epi-burkholdac A: HDAC inhibition and antiproliferative activity” (Eur J Med Chem, 2014)
